ChEMBL document CHEMBL3124924, “Bifunctional ethyl 2-amino-4-methylthiazole-5-carboxylate derivatives: synthesis and in vitro biological evaluation as antimicrobial and anticancer agents” (2014)
Converted amounts (≈) assume the structure as drawn.

Columns and labels:
Format in all cases: functional
[1] = test system: Candida albicans; experiment: Antifungal activity against Candida albicans ATCC 10231 assessed as growth inhibition after 48 hrs by two-fold serial dilution assay; conditions: ATCC 10231, 48 h
How it was run: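 Twofold serial broth dilution run on compounds giving inhibition zones of 13 mm or more. Organisms pre-grown in suitable broth at 37 °C, 24 h for bacteria and 48 h for fungi. Dilution series 200, 100, 50, 25, 12.5, 6.25. Each 5 mL tube inoculated with 0.1 mL and incubated 37 °C for 48 h. Tubes scored for presence or absence of growth.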

[2] = test system: U-251; experiment: Cytotoxicity against human U251 cells assessed as growth inhibition at 10 uM after 48 hrs by SRB assay; conditions: U-251, 48 h, read-out: GI
How it was run: (§1)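 NCI-60 one-dose primary screen run by the NCI Drug Evaluation Branch across the full 60-line panel. Single high-dose treatment with 48 h continuous drug exposure. Cell growth estimated by sulforhodamine B protein staining. Results given as percent growth of treated cells and expressed as percentage growth inhibition.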

[3] = test system: SK-MEL-5; experiment: Cytotoxicity against human SK-MEL-5 cells assessed as growth inhibition at 10 uM after 48 hrs by SRB assay; conditions: SK-MEL-5, 48 h, read-out: GI; how it was run: as §1
[4] = test system: Pseudomonas aeruginosa; experiment: Antibacterial activity against Pseudomonas aeruginosa ATCC 27853 assessed as growth inhibition at 1 mg/mL after 24 hrs by agar-cup diffusion method; conditions: ATCC 27853, 24 h, read-out: DIZ
How it was run: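 Agar-cup diffusion: 1 mL of 6 h broth culture seeded per 100 mL molten sterile agar at 45 °C and poured into plates. 8 mm cups cut, each filled with 0.1 mL of 1 mg/mL test solution. Incubated 37 °C for 24 h, 48 h for C. albicans. DMSO control per organism. Inhibition zone diameter in mm, mean of three measurements.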

[5] = test system: Staphylococcus aureus; experiment: Bactericidal activity against Staphylococcus aureus ATCC 6538 after 18 hrs; conditions: ATCC 6538, 18 h
How it was run: (§2)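 Continuation of the broth-dilution MIC test. A loopful from each tube without visible growth spread on a quarter of a Mueller-Hinton agar plate and incubated 18 h. Lowest concentration giving no growth on subculture taken as the MBC.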

[6] = test system: SW-620; experiment: Cytotoxicity against human SW620 cells assessed as growth inhibition at 10 uM after 48 hrs by SRB assay; conditions: SW-620, 48 h, read-out: GI; how it was run: as §1
[7] = test system: T47D; experiment: Cytotoxicity against human T47D cells assessed as growth inhibition at 10 uM after 48 hrs by SRB assay; conditions: read-out: GI; how it was run: as §1
[8] = test system: SN12C; experiment: Cytotoxicity against human SN12C cells assessed as growth inhibition at 10 uM after 48 hrs by SRB assay; conditions: read-out: GI; how it was run: as §1
[9] = test system: Candida albicans; experiment: Fungicidal activity against Candida albicans ATCC 10231 after 18 hrs; conditions: ATCC 10231, 18 h; how it was run: as §2
[10] = test system: MCF7; experiment: Cytotoxicity against human MCF7 cells assessed as growth inhibition at 10 uM after 48 hrs by SRB assay; conditions: MCF7, 48 h, read-out: GI; how it was run: as §1
[11] = test system: NCI-H322M; experiment: Cytotoxicity against human NCI-H322M cells assessed as growth inhibition at 10 uM after 48 hrs by SRB assay; conditions: read-out: GI; how it was run: as §1
[12] = Cytotoxicity against human NCI-ADR-RES cells assessed as growth inhibition at 10 uM after 48 hrs by SRB assay; conditions: read-out: GI; how it was run: as §1
[13] = test system: PC-3; experiment: Cytotoxicity against human PC3 cells assessed as growth inhibition at 10 uM after 48 hrs by SRB assay; conditions: PC-3, 48 h, read-out: GI; how it was run: as §1
[14] = test system: HOP-92; experiment: Cytotoxicity against human HOP92 cells assessed as growth inhibition at 10 uM after 48 hrs by SRB assay; conditions: HOP-92, 48 h, read-out: GI; how it was run: as §1
[15] = test system: NCI-H522; experiment: Cytotoxicity against human NCI-H522 cells assessed as growth inhibition at 10 uM after 48 hrs by SRB assay; conditions: NCI-H522, 48 h, read-out: GI; how it was run: as §1

SMILES	MIC [1]	inhibition of growth at 10 µM [2]	inhibition of growth at 10 µM [3]	zone of inhibition at 1000 µg/mL [4]	MBC [5]	inhibition of growth at 10 µM [6]	inhibition of growth at 10 µM [7]	inhibition of growth at 10 µM [8]	MFC [9]	inhibition of growth at 10 µM [10]	inhibition of growth at 10 µM [11]	inhibition of growth at 10 µM [12]	inhibition of growth at 10 µM [13]	inhibition of growth at 10 µM [14]	inhibition of growth at 10 µM [15]
Cc1nc(N)sc1C(=O)Nc1ccc(F)cc1	100 µg/mL (≈ 398 µM)	5.77%	6.65%	> 13 mm	25 µg/mL (≈ 99.5 µM)	< 10%	< 10%	3.01%	100 µg/mL (≈ 398 µM)	2.21%	2.56%	2.36%	< 10%	< 10%	9.55%
CCOC(=O)c1sc(NS(=O)(=O)c2ccccc2)nc1C	–	< 10%	< 10%	> 13 mm	25 µg/mL (≈ 76.6 µM)	< 10%	< 10%	< 10%	–	< 10%	< 10%	< 10%	< 10%	< 10%	< 10%
CCOC(=O)c1sc(NC(=O)NC2CCCCC2)nc1C	–	< 10%	8.95%	> 13 mm	50 µg/mL (≈ 161 µM)	7.5%	4.11%	5.62%	–	12.7%	< 10%	8.96%	< 10%	53.9%	< 10%
CCOC(=O)c1sc(NC(=O)c2cc(OC)c(OC)c(OC)c2)nc1C	–	< 10%	5.59%	> 13 mm	6.25 µg/mL (≈ 16.4 µM)	< 10%	< 10%	7.38%	–	12.5%	< 10%	4.66%	35%	53.1%	32.6%

Second part, led by results:

MIC [1]	SMILES	inhibition of growth at 10 µM [2]	inhibition of growth at 10 µM [3]	zone of inhibition at 1000 µg/mL [4]	MBC [5]	inhibition of growth at 10 µM [6]	inhibition of growth at 10 µM [7]	inhibition of growth at 10 µM [8]	MFC [9]	inhibition of growth at 10 µM [10]	inhibition of growth at 10 µM [11]	inhibition of growth at 10 µM [12]	inhibition of growth at 10 µM [13]	inhibition of growth at 10 µM [14]	inhibition of growth at 10 µM [15]
12.5 µg/mL (≈ 38.4 µM)	Cc1nc(NC(=S)Nc2ccc(F)cc2)sc1C(=O)NN	5.41%	5.01%	> 13 mm	6.25 µg/mL (≈ 19.2 µM)	6.48%	2.52%	2.43%	12.5 µg/mL (≈ 38.4 µM)	< 10%	15.1%	10%	2.36%	33.7%	< 10%
50 µg/mL (≈ 168 µM)	Cc1nc(NC(=O)NC2CCCCC2)sc1C(=O)NN	2.59%	< 10%	> 13 mm	50 µg/mL (≈ 168 µM)	< 10%	< 10%	< 10%	100 µg/mL (≈ 336 µM)	< 10%	< 10%	3.01%	< 10%	82.8%	99.5%
25 µg/mL (≈ 81.9 µM)	CCOC(=O)c1sc(NC(=O)Nc2ccccc2)nc1C	9.58%	4.58%	> 13 mm	25 µg/mL (≈ 81.9 µM)	2.85%	12.6%	4.19%	25 µg/mL (≈ 81.9 µM)	7.17%	< 10%	13.9%	4.18%	64.2%	2.64%
25 µg/mL (≈ 85.8 µM)	Cc1nc(NC(=O)Nc2ccccc2)sc1C(=O)NN	< 10%	2.35%	> 13 mm	12.5 µg/mL (≈ 42.9 µM)	< 10%	< 10%	< 10%	25 µg/mL (≈ 85.8 µM)	2.96%	22%	6.43%	< 10%	< 10%	63.4%
